Reference: paper PMC4687050 (Nature chemical biology, 2014)
“Also recorded” adds a separate entry of the source.

Key:
ERK1/2 = test: Bio-layer interferometry binding kinetics; parameters: species or system human; conditions: BLI, 25 °C
Summary of the method: (§1)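 Kinetics by bio-layer interferometry at 25 °C in 20 mM HEPES pH 7.5, 150 mM NaCl, 0.5 mM TCEP. Biotinylated kinases were captured on streptavidin biosensors. Association and dissociation phases ran 600 s each over several compound concentrations. Controls were protein-coated sensors without compound and uncoated sensors with compound. Data were double-referenced and fitted for binding constants.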

[1] = test system: MDA-MB-231 cells (pERK, pRSK1, pETS1); test: ERK signalling after inhibitor wash-out, Western blotting; assay type: cell-based, human; conditions: 500 nM for 4 hours
Summary of the method: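 MDA-MB-231 cells in DMEM/10% FBS with penicillin/streptomycin were treated with ERK inhibitor for 4 h, washed twice in PBS and released into fresh medium for 0.5, 1 and 2 h. Cells were trypsinised and lysed in SDS loading buffer with sonication. Equal protein was immunoblotted for pERK, pRSK and pETS1, with total ERK1/2, GAPDH or α-tubulin as loading controls. Band intensities were normalised to DMSO-treated cells.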

CSNK2A2 = CSNK2A2 (Homo sapiens, UniProt P19784); test: Enzymatic IC50 assay; assay type: biochemical
Sequence of CSNK2A2 (P19784 whole entry): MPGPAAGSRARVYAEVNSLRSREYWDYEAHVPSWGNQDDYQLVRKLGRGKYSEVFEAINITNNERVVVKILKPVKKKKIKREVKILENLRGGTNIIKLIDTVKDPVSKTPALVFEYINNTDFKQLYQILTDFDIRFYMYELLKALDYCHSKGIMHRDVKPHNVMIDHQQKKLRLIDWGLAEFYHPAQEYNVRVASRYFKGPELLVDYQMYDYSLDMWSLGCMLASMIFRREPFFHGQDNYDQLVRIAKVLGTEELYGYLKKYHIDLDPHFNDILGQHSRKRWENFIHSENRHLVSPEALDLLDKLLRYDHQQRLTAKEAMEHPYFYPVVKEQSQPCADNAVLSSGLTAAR

HEK293T cells = test: Cell survival of BRCA2 siRNA knock-down cells; assay type: cell-based, human
Summary of the method: (§2)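 HEK293T cells were reverse-transfected with 40 nM siRNA per plate (Dharmafect 1), with GFP siRNA as control, then reseeded after overnight incubation. They were transfected again on day 3. For the RAD51 arm, knockdown was verified by Western blot at 12 h and day 6, with six-day compound exposure. Cells were grown in DMEM/10% FBS; viability was read by resazurin incubation for 2 h, fluorescence at 590 nm.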

MDA-MB 231 cells = test: Growth of cells with doxycycline-induced BRCA2 shRNA depletion; assay type: cell-based, human
Summary of the method: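 MDA-MB-231 cells carrying a doxycycline-inducible BRCA2 shRNA were seeded at 2500 cells/well in DMEM/10% FBS with penicillin/streptomycin and treated with ERK inhibitors over a concentration range. Cell number was read after 2 h in resazurin-containing medium, by fluorescence at 590 nm.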

V-C8 cells = test: Cell viability of BRCA2-deficient versus BRCA2-complemented cells; assay type: cell-based, hamster; conditions: three-day exposure
Summary of the method: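 They were exposed to test compound for three days over a concentration range, then incubated 2 h in resazurin-containing medium; fluorescence was read at 590 nm.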

ERK2 mutants = test: Bio-layer interferometry binding kinetics on ERK2 mutants; parameters: species or system human
ERK1 [2] = target: T1, ERK1 (Homo sapiens, UniProt P27361); test: Isothermal titration calorimetry; assay type: binding; conditions: ITC
T1 sequence (P27361 whole entry): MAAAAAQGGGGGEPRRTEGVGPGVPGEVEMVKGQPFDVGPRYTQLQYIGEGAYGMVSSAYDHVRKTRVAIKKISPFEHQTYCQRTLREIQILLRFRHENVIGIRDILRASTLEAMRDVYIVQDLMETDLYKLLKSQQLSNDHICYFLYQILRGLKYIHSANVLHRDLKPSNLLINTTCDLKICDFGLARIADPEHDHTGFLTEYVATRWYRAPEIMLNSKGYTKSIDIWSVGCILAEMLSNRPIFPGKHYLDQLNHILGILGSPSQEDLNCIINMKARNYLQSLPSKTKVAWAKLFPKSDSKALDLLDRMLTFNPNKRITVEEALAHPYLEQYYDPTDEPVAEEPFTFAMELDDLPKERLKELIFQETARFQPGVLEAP

[3] = target: Cdc2-like kinase 2 (CLK2) (Homo sapiens, UniProt P49760); test: Enzymatic IC50 assay; assay type: biochemical
Sequence of Cdc2-like kinase 2 (CLK2) (P49760 whole entry): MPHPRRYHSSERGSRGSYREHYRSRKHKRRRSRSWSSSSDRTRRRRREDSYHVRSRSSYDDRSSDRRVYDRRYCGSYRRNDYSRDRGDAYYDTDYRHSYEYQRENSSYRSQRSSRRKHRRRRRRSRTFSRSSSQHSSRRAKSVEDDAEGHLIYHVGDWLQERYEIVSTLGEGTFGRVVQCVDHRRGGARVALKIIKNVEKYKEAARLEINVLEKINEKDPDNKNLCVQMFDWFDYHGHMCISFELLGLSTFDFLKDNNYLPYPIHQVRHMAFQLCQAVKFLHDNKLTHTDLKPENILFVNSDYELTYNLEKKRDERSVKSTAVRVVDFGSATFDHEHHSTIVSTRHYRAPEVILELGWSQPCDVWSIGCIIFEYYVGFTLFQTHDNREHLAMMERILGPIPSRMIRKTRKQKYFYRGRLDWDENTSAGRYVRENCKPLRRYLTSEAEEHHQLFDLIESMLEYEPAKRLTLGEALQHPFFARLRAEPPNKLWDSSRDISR

ERK2 = ERK2 (Homo sapiens, UniProt P28482); test: Isothermal titration calorimetry; assay type: binding; conditions: ITC
Sequence of ERK2 (P28482 whole entry): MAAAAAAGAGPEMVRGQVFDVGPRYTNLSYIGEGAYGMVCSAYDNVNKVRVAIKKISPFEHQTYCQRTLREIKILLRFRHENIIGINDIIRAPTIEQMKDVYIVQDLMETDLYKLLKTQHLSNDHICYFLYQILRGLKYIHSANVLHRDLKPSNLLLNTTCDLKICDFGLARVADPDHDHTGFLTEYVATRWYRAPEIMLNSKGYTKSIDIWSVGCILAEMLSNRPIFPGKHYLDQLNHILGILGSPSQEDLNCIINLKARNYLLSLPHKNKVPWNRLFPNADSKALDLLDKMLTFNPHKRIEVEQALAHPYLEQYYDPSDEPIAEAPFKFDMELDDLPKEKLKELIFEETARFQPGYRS

ERK1 [4] = target: T1, ERK1; test: Enzymatic IC50 assay; assay type: biochemical
JNK3 = JNK3 (Homo sapiens, UniProt P53779); test: Enzymatic IC50 assay; assay type: biochemical
Sequence of JNK3 (P53779 whole entry): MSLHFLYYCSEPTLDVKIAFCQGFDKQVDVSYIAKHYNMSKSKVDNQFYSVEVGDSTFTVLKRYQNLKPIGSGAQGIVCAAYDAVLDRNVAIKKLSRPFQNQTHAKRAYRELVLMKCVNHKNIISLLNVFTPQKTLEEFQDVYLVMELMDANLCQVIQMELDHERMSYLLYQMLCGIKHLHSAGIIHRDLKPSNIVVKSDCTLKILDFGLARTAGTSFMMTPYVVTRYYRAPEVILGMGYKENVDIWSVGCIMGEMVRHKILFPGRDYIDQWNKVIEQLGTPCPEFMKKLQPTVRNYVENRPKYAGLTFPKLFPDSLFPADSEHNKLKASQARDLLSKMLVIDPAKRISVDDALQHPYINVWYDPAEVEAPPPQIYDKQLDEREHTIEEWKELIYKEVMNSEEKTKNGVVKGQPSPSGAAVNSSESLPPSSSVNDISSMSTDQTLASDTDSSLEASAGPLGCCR

[5] = test system: CLK1, CLK2, JNK2, CSNK2A1/A2, DRAK1 and TTK; test: Bio-layer interferometry binding kinetics on off-targets; parameters: species or system human; conditions: BLI, 25 °C
Summary of the method: as §1

[6] = test system: HEK293T cells lacking RAD51; test: Cell viability of RAD51 siRNA-depleted cells; assay type: cell-based, human; conditions: six-day exposure
Summary of the method: as §2

Nc1ncnc2c1c(I)cn2[C@@H]1O[C@H](CO)[C@@H](O)[C@H]1O [5-iTU, 5-iodotubercidin]
binding kinetics (association and dissociation) (ERK1/2): fast kinetic behaviours

Nc1[nH]nc2nnc(-c3c(-c4ccccc4)nn4ccccc34)cc12 [FR180204]
binding kinetics (association and dissociation) (ERK1/2): fast kinetic behaviours
pRSK1 inhibition [1]: not see a strong effect

O=C(Nc1ccc2[nH]nc(-c3ccncc3)c2c1)[C@@H]1CCN(CC(=O)N2CCN(c3ccc(-c4ncccn4)cc3)CC2)C1 [SCH772984]
IC50 in the enzymatic assay (CSNK2A2): no activity
sensitization by BRCA2 knockdown (HEK293T cells): sensitized
sensitization by BRCA2 knockdown (MDA-MB 231 cells): sensitized
cell survival of BRCA2-deficient compared with BRCA2-complemented cells (V-C8 cells): significant reduction in cell survival
binding kinetics (ERK2 mutants; listed as SCH771984): retained slow association and dissociation kinetics; also recorded: still showed slow binding kinetics
binding enthalpy change (ERK1 [2]): about −20 kcal/mol
IC50 [3]: 104 nM
binding enthalpy change (ERK2): about −20 kcal/mol
binding kinetics (association and dissociation) (ERK1/2): slow binding kinetics
IC50 (ERK1 [4]): 8.3 nM
IC50 (JNK3): 632 nM
binding kinetics (association and dissociation) [5]: fast association and dissociation rates

Cc1cnc(Nc2ccc(F)cc2Cl)nc1-c1c[nH]c(C(=O)N[C@H](CO)c2cccc(Cl)c2)c1 [VTX-11e]
sensitization by BRCA2 knockdown (HEK293T cells): sensitized
cell survival of BRCA2-deficient compared with BRCA2-complemented cells (V-C8 cells): Significant differences in cell survival
binding kinetics (ERK2 mutants; BLI, double mutants Y36Q/Y64K and Y36Q/Y64D): increase inhibitor off-rates further
binding kinetics (ERK2 mutants; BLI, single mutants Y36Q and Y64K): significantly reduced inhibitor off-rates
binding kinetics (association and dissociation) (ERK1/2): slow association and dissociation patterns
dissociation half-life (ERK1/2; estimated): 35 to 46 min
cell killing of RAD51-depleted relative to control cells [6]: significant increase in cell killing

O=C(c1cc(Cc2n[nH]c(=O)c3ccccc23)ccc1F)N1CCN(C(=O)C2CC2)CC1 [olaparib]
cell killing of RAD51-depleted relative to control cells [6]: specific elimination of RAD51-depleted cells
